Consider 22 compounds from ChEMBL document CHEMBL1134392, “Novel p-arylthio cinnamides as antagonists of leukocyte function-associated antigen-1/intracellular adhesion molecule-1 interaction. 2. Mechanism of inhibition and structure-based improvement of pharmaceutical properties” (J Med Chem, 2001).

In brackets after ≈: the same amount, converted by molar mass.

The term IC50 denotes the concentration that gives 50% inhibition. Low values mean greater potency in that assay, high ones weaker potency in that assay. As a reminder, the Kd is the equilibrium constant for the complex coming apart. Higher therefore signals lower affinity. A word on the Cmax: it is the maximum level reached in the sampled fluid or tissue. What is called Tmax is the time at which the peak concentration occurs. The solubility is how much of the substance goes into solution per volume. For orientation: half-life means the time needed for the level to fall by half in the phase considered. High values mean slow loss, low ones fast loss. As a reminder, the AUC is concentration integrated over time. A high value points to high exposure. A word on the bioavailability: it is dose-corrected exposure relative to a reference, in per cent. The low end stands for poor availability, the high end for good availability.

Series [1] concerns the target T1, Intercellular adhesion molecule (ICAM-1), Integrin alpha-L/beta-2 (Homo sapiens, UniProt P05107+P20701). Put plainly: Inhibition of JY-8 cell adhesion via leukocyte function associated antigen 1 (LFA-1) to ICAM-1, range (120-140). It counts as cell-based.
In series [2] the target is T1, Intercellular adhesion molecule (ICAM-1), Integrin alpha-L/beta-2. Put plainly: Inhibition of JY-8 cell adhesion via leukocyte function associated antigen 1 (LFA-1) to ICAM-1. It counts as cell-based.
Series [3] is described as follows: Dissociation constant was determined. Format: physicochemical.
Series [4] concerns the target Integrin alpha-L (Homo sapiens). Put plainly: Binding affinity to leukocyte function associated antigen 1 (LFA-1) I domain by NMR.
Series [5] deals with T1, Intercellular adhesion molecule (ICAM-1), Integrin alpha-L/beta-2. The series is described as follows: Inhibition of JY-8 cell adhesion via leukocyte function associated antigen 1 (LFA-1) to ICAM-1, range (110-140).
The target is the same in series [6]. Put plainly: Inhibition of JY-8 cell adhesion via leukocyte function associated antigen 1 (LFA-1) to ICAM-1, range (370-470). It counts as cell-based.
For series [7] the target is unchanged. The series is described as follows: Inhibition of JY-8 cell adhesion via leukocyte function associated antigen 1 (LFA-1) to ICAM-1, range (90-100). It counts as cell-based.
A short description of series [8]: Mean Cmax in rats after 5 mg/kg oral dose, range (0.4-0.8). As to conditions: rat, in vivo. It counts as ADME, organism-based. Also on record: dose 5 mg/kg, route oral.
Series [9] is described as follows: Pharmacokinetic parameter was evaluated after oral administration of 5 mg/kg; range (4-8). It counts as ADME, organism-based. Also on record: dose 5 mg/kg, route oral. Conditions: in vivo.
A short description of series [10]: solubility was determined. It counts as physicochemical. In outline: (§1)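 Excess solid removed by filtration. The saturated solution was diluted and drug concentration measured by UV spectrophotometry.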
Series [11] in a line: Half life when administered 5 mg/kg orally; range (4.1-5.5). Format: ADME, organism-based. Also on record: dose 5 mg/kg. Conditions: in vivo, po.
Series [12] addresses T1, Intercellular adhesion molecule (ICAM-1), Integrin alpha-L/beta-2.
Series [13] can be described thus: Pharmacokinetic parameter was evaluated which is represented as AUC when administered orally a dose of 5 mg/kg; range (4.2-8.8). Format: ADME, organism-based. Also on record: dose 5 mg/kg, route oral. Conditions: in vivo, po.
Series [14] in a line: Pharmacokinetic parameter was evaluated which is represented as AUC when administered 5 mg/kg intravenously; range (2.1-2.3). It counts as ADME, organism-based. Also on record: dose 5 mg/kg, route intravenous. As to conditions: in vivo, iv.
The nature of series [15]: Pharmacokinetic parameter was evaluated which is represented as Vbeta; range (0.9-6). It counts as ADME.
Series [16] can be described thus: Pharmacokinetic parameter was evaluated which is represented as AUC when administered 5 mg/Kg orally; range (0.19-0.35). Format: ADME. Conditions: in vivo, po.
A short description of series [17]: Half life when administered intravenously; range (0.3-1.79). Format: ADME, organism-based. As to conditions: in vivo, iv.
Series [18] can be described thus: Half life when administered 5 mg/kg orally; range (0.99-1.14). It counts as ADME, organism-based. Also on record: dose 5 mg/kg. Conditions: in vivo, po.
Series [19] concerns the target T1, Intercellular adhesion molecule (ICAM-1), Integrin alpha-L/beta-2. The series is described as follows: Inhibition of JY-8 cell adhesion via leukocyte function associated antigen 1 (LFA-1) to ICAM-1, range (30-60). It counts as cell-based.
The nature of series [20]: Bioavailability was evaluated after oral administration of 5 mg/kg; range (8.7-15.8). As to conditions: eutheria, in vivo. Format: ADME, organism-based.
Series [21] can be described thus: Pharmacokinetic parameter was evaluated after oral administration of 5 mg/kg; range (0.2-1). It counts as ADME, organism-based. Also on record: dose 5 mg/kg, route oral. As to conditions: in vivo.
Series [22] in a line: Mean Cmax in rats after 5 mg/kg oral dose, range (0.17-0.20). Format: ADME, organism-based. Also on record: dose 5 mg/kg, route oral. Conditions: rat, in vivo.
For series [23], the target named is T1, Intercellular adhesion molecule (ICAM-1), Integrin alpha-L/beta-2. The series is described as follows: Inhibition of JY-8 cell adhesion via leukocyte function associated antigen 1 (LFA-1) to ICAM-1, range (320-350). Format: cell-based.
Series [24] has the same target. Put plainly: Inhibition of JY-8 cell adhesion via leukocyte function associated antigen 1 (LFA-1) to ICAM-1, range (100-110). Format: cell-based.
For series [25] the target is unchanged. This is another data set of the same source.
The nature of series [26]: solubility in rats. Format: ADME. Summed up:
as §1

Series [27] in a line: Bioavailability was evaluated in rats. It counts as ADME, organism-based. As to conditions: rat, in vivo.
A further series is filed under the species Rattus norvegicus. The series is described as follows: Pharmacokinetic parameter was evaluated in rats which is represented as Vbeta. Format: ADME, organism-based. Conditions: in vivo.
Series [28] can be described thus: Half life was determined after intravenous administration. It counts as ADME, organism-based. As to conditions: in vivo.
A short description of series [29]: AUC(area under curve) was determined after intravenous administration in rats. It counts as ADME, organism-based. As to conditions: rat, plasma.

T1 sequence (P20701 whole entry): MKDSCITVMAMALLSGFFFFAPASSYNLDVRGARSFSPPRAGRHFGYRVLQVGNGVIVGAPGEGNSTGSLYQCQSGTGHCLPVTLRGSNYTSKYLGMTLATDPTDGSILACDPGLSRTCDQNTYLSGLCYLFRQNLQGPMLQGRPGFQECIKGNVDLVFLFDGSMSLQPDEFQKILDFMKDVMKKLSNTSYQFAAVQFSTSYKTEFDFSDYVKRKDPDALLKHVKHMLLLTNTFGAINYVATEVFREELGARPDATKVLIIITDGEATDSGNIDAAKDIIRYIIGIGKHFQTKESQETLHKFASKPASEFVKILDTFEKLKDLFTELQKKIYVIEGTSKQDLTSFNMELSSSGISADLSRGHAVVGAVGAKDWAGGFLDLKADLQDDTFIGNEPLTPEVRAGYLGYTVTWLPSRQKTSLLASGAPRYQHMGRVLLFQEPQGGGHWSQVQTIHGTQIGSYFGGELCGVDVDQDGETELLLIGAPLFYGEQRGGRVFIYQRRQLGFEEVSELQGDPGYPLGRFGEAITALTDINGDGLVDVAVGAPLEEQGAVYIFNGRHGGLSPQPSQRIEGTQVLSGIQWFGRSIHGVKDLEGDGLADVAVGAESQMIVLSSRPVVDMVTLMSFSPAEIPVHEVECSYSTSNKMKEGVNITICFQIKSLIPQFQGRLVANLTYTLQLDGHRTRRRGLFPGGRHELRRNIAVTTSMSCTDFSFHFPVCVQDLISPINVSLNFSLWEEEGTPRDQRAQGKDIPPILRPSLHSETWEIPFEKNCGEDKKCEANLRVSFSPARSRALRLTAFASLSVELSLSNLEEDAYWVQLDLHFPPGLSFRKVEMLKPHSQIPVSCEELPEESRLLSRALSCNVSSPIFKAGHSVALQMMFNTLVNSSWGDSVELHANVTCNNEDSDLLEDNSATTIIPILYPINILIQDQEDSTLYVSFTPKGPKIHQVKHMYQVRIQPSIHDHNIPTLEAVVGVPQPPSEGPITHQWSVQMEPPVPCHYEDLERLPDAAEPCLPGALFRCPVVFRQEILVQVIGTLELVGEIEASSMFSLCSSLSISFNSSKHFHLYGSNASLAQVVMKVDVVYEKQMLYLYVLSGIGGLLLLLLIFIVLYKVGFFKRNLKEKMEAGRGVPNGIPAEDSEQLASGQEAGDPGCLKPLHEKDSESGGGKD
T1 sequence (P05362 whole entry, further chain): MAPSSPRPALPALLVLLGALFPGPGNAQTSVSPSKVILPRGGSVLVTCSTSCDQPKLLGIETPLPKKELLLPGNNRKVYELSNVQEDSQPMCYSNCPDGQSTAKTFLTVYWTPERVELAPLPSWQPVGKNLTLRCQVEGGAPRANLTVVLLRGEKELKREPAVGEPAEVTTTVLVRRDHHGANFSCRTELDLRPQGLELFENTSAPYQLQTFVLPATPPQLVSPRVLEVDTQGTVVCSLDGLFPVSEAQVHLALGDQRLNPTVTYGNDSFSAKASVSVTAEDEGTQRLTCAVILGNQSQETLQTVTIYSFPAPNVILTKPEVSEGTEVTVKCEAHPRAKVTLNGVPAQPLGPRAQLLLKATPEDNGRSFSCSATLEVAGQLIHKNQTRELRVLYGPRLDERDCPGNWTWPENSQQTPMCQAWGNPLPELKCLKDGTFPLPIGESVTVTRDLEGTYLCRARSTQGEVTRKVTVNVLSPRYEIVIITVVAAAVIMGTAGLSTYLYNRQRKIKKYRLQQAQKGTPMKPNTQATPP
T1 sequence (P05107 whole entry): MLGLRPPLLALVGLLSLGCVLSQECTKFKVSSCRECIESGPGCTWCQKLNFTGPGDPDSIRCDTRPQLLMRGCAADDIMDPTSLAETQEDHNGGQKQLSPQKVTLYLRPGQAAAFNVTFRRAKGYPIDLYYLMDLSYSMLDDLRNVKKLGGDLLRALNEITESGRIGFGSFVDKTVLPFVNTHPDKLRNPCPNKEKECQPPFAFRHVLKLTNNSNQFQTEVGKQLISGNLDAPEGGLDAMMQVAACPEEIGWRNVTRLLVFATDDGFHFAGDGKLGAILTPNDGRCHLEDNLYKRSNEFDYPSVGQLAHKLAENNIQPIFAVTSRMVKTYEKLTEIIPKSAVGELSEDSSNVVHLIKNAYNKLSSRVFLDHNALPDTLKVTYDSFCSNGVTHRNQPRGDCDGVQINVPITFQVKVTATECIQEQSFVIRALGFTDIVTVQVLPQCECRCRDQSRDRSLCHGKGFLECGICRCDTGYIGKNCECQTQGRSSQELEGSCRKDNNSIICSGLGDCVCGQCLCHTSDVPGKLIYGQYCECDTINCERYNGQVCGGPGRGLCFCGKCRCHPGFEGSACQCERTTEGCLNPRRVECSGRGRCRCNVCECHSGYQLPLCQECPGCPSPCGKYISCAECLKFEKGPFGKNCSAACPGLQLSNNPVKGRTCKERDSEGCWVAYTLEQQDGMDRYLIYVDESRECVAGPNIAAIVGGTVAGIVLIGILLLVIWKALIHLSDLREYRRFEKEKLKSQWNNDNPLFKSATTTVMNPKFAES

Consider `CCn1ccc2cccc(Sc3ccc(/C=C/C(=O)N4CCN(C(C)=O)CC4)cc3Cl)c21`, for which the half-inhibitory concentration (IC50) in series [1] is 0.13 µM.
As to `Nc1ccc(Sc2ccc3ccccc3c2Cl)c(Cl)c1`, the midpoint of inhibition in series [2], the IC50, lay at 2.3 µM. The Kd in [3] was < 20 µM.
`c1ccc2c(c1)OCCO2` returned a dissociation constant (Kd) in [4] of 10000 µM.
Compound `CC(=O)N1CCN(C(=O)/C=C/c2ccc(Sc3ccc4c(c3)OCO4)c(Cl)c2)CC1` showed an IC50 in series [5] of 0.12 µM.
As to `CC(=O)N1CCN(C(=O)/C=C/c2ccc(Sc3ccc4[nH]cc(CN(C)C)c4c3)c(Cl)c2)CC1`, the IC50 in series [6] was found to be 0.42 µM.
For `CC(=O)N1CCN(C(=O)/C=C/c2ccc(Sc3cccc4ccn(C)c34)c(Cl)c2)CC1`, the IC50 in series [2] came to 0.07 µM.
Same read-out and setting: as for `CC(=O)N1CCN(C(=O)/C=C/c2ccc(Sc3ccc4c(c3)OCC(C(=O)N(C)C)O4)c(Cl)c2)CC1` (stereo unspecified), the figure is 0.51 µM; as for `CC(=O)N1CCN(C(=O)/C=C/c2ccc(Sc3ccc4c(c3)OCC(CO)O4)c(Cl)c2)CC1` (stereo unspecified), 0.02 µM; as for `CCOc1c(Sc2ccc(/C=C/C(=O)N3CCN(C(C)=O)CC3)cc2Cl)cc(Cl)c2cccnc12`, 0.58 µM.
Same read-out and setting: as for `CC(=O)N1CCN(C(=O)/C=C/c2ccc(Sc3ccc4c(ccn4C)c3)c(Cl)c2)CC1`, the figure is 0.02 µM.
On to `CCOc1c(Sc2ccc(/C=C/C(=O)N3CCN(C(C)=O)CC3)cc2Cl)ccc2c1OCCO2`, for which the 50% inhibitory concentration (IC50) in series [7] turned out to be 0.1 µM.
In turn, `Cn1ccc2ccccc21` returned a dissociation constant (Kd) in [4] of 1400 µM.
On to `CC(=O)N1CCN(C(=O)/C=C/c2ccc(Sc3ccc4[nH]ccc4c3)c(Cl)c2)CC1`, for which, in series [8], the Cmax worked out at 600 ng/mL. The time of peak concentration (Tmax) in [9] is 360 min. Further, in series [10], the concentration in solution (solubility) was 0.8 µg/mL (≈ 1.82 µM). This compound showed a half-life in series [11] of 282 min. Besides, in series [12], it took 0.02 µM to reach half-maximal inhibition (IC50). Also, the AUC in [13] is 5800 ng·h/mL.
On to `CC(=O)N1CCN(C(=O)/C=C/c2ccc(Sc3ccc4c(c3)OCCO4)c(Cl)c2)CC1`, for which the AUC was found to be 2200 ng·h/mL in series [14] and 280 ng·h/mL in series [16]. Besides, the Vbeta in series [15] stood at 3 kg⁻¹. In series [10], this compound returned a solubility of 4.1 µg/mL (≈ 8.93 µM). Also, the half-life is 33 min in series [17] and 66 min in series [18]. The 50% inhibitory concentration (IC50) in series [19] turned out to be 0.04 µM. In [20], this compound registered a bioavailability of 12.4%. In series [21], the Tmax is 30 min. The compound further yielded a Cmax in [22] of 190 ng/mL.
For the compound `CC(=O)N1CCN(C(=O)/C=C/c2ccc(Sc3ccc4c(ccn4CC(=O)O)c3)c(Cl)c2)CC1`, half-maximal inhibition in [23] (IC50) required 0.33 µM.
Compound `CCn1cc(CN(C)C)c2cccc(Sc3ccc(/C=C/C(=O)N4CCN(C(C)=O)CC4)cc3Cl)c21` gave a half-maximal inhibitory concentration (IC50) in [24] of 0.1 µM.
As to `CC(=O)N1CCN(C(=O)/C=C/c2ccc(Sc3ccc4c(c3)OCC(C(=O)O)O4)c(Cl)c2)CC1` (stereo unspecified), in [2], the IC50 is 1.2 µM.
In turn, `CC(=O)N1CCN(C(=O)/C=C/c2ccc(Sc3cc4[nH]c(O)nc4cc3Cl)c(Cl)c2)CC1` had an IC50 in series [25] of 0.79 µM.
On to `CC(=O)N1CCN(C(=O)/C=C/c2ccc(Sc3ccc4cc[nH]c4c3)c(Cl)c2)CC1`, for which 0.15 µM corresponded to half-maximal inhibition in series [2] (IC50).
As for `COCCn1ccc2cc(Sc3ccc(/C=C/C(=O)N4CCN(C(C)=O)CC4)cc3Cl)ccc21`, the half-inhibitory concentration (IC50) in series [19] amounted to 0.06 µM.
`CC(=O)N1CCN(C(=O)/C=C/c2ccc(Sc3ccccc3C(C)C)c([N+](=O)[O-])c2)CC1` [A-286982] returned a solubility in [26] of 0.9 µg/mL (≈ 1.98 µM). The same compound gave a bioavailability in [27] of 0%. The compound further returned a Vbeta in the series filed under Rattus norvegicus of 2 kg⁻¹. The compound also had a half-life in series [28] of 24 min. The AUC in series [29] was 1900 ng·h/mL.
In [4], `c1ccc2nsnc2c1` [BENZO[1,2,5]THIADIAZOLE] gave a Kd of 8000 µM.
